pIC50: −log10 of the molar value.
Columns and labels:
[1] = molecular target: Protein kinase C theta type (Homo sapiens, UniProt Q04759); assay: Inhibition of N-terminal FLAG-tagged PKCtheta expressed in baculovirus after 5 mins by scintillation counter
[2] = molecular target: Cytoplasmic tyrosine-protein kinase BMX (Homo sapiens, UniProt P51813); assay: Inhibition of full length N-terminal FLAG-tagged BMX expressed in baculovirus after 5 mins
Method in brief: (§1)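 AlphaScreen tyrosine kinase assay: 50 mmol/L Tris-HCl pH 7.5, 5 mmol/L MnCl₂, 5 mmol/L MgCl₂, 0.01% Tween-20, 2 mmol/L DTT, biotinylated poly-Glu-Tyr (4:1), kinase-optimized enzyme, ATP and time (5–60 min). Seven compound concentrations, 0.01–10000 nmol/L, preincubated 5 min at room temperature. Stopped with EDTA plus streptavidin donor and PY-100 or PT66 acceptor beads; read after >12 h in the dark. Controls: no compound; no ATP.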

[3] = molecular target: Dual specificity mitogen-activated protein kinase kinase 5 (Homo sapiens, UniProt Q13163); assay: Inhibition of N-terminal FLAG-tagged MEK5 expressed in baculovirus after 5 mins by scintillation counter
[4] = molecular target: Mitogen-activated protein kinase kinase kinase 5 (Homo sapiens, UniProt Q99683); assay: Inhibition of N-terminal FLAG-tagged ASK1 expressed in baculovirus after 5 mins by scintillation counter
[5] = molecular target: Tyrosine-protein kinase ZAP-70 (Homo sapiens, UniProt P43403); assay: Inhibition of ZAP70 after 5 mins; method in brief: as §1
Sequence of Tyrosine-protein kinase ZAP-70 (P43403 whole entry): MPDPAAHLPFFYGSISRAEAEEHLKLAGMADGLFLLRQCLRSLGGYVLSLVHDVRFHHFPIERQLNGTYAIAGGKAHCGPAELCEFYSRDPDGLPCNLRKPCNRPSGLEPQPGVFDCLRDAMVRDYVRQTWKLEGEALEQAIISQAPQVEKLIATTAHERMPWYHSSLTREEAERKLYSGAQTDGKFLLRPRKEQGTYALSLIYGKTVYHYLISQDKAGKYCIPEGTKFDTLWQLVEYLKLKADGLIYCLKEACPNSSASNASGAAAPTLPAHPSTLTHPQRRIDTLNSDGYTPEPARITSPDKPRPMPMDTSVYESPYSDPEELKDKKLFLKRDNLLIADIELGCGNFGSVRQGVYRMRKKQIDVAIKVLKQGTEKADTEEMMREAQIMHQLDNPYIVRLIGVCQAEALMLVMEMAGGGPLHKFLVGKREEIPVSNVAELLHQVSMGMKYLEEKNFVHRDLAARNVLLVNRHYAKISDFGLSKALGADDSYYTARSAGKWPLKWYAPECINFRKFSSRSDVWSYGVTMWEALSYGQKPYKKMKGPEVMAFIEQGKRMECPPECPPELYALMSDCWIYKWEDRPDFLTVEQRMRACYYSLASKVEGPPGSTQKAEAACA

[6] = molecular target: Inhibitor of nuclear factor kappa-B kinase subunit beta (Homo sapiens, UniProt O14920); assay: Inhibition of C-terminal FLAG-tagged IKKbeta expressed in baculovirus after 5 mins by scintillation counter
[7] = molecular target: Aurora kinase B (Homo sapiens, UniProt Q96GD4); assay: Inhibition of N-terminal His6-tagged Aurora B expressed in baculovirus after 5 mins by scintillation counter
Sequence of Aurora kinase B (Q96GD4 whole entry): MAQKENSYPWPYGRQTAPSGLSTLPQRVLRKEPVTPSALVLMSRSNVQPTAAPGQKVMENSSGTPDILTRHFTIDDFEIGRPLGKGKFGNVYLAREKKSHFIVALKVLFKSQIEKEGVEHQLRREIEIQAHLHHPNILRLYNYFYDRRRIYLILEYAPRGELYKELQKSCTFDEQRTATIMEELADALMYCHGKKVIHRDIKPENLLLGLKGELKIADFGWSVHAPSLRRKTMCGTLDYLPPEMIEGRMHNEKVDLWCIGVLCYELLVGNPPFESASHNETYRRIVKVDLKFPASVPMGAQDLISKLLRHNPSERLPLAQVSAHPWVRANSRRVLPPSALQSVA

[8] = molecular target: Mitogen-activated protein kinase 8 (Homo sapiens, UniProt P45983); assay: Inhibition of N-terminal FLAG-tagged JNK1 expressed in baculovirus after 5 mins by scintillation counter
[9] = molecular target: Glycogen synthase kinase-3 beta (Homo sapiens, UniProt P49841); assay: Inhibition of N-terminal FLAG-tagged GSK3beta expressed in baculovirus after 5 mins by scintillation counter
[10] = Antitumor activity against human 4-1ST cells xenografted in BALB/c nu/nu mouse at 50 mg/kg, po bid administered 14 days measured on day 31 relative to control; assay type: functional
Method in brief: (§2)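 4-1ST human gastric tumour tissue from donor animals minced and implanted subcutaneously in nude mice or nude rats. Tumours of 200–300 mm³ used. Compounds in 0.5% (w/v) methylcellulose given orally twice daily at 10 mL/kg for 14 days; control got vehicle. Doses expressed as salt-free. Caliper volume (a×b²/2) measured blind 2–3 times weekly. T/C (%) versus control; five mice or eight rats per group.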

[11] = molecular target: Insulin receptor (Homo sapiens, UniProt P06213); assay: Inhibition of INSR after 5 mins; method in brief: as §1
[12] = molecular target: T1, Tyrosine-protein kinase Lyn (Homo sapiens, UniProt P07948); assay: Inhibition of LYN A after 5 mins; method in brief: as §1
T1 sequence (P07948 whole entry): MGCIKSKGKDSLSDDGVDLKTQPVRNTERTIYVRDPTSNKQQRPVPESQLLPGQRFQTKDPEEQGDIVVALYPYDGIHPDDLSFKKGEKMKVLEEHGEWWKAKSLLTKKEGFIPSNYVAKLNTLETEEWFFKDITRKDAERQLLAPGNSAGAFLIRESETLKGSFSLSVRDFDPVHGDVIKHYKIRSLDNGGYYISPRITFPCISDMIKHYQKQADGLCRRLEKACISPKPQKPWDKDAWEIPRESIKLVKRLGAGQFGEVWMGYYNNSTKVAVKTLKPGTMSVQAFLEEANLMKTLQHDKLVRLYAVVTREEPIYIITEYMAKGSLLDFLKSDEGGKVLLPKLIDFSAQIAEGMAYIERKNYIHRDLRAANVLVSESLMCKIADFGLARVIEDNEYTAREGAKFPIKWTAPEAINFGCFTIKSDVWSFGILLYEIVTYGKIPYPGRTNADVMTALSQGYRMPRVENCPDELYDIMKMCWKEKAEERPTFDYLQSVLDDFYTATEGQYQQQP

[13] = Antitumor activity against human 4-1ST cells xenografted in F344/N jcl-rnu rat at 12.5 mg/kg, po bid administered 14 days measured on day 31 relative to control; assay type: functional; method in brief: as §2
[14] = molecular target: Hepatocyte growth factor receptor (Homo sapiens, UniProt P08581); assay: Inhibition of c-Met after 5 mins; method in brief: as §1
[15] = molecular target: Vascular endothelial growth factor receptor 2 (Homo sapiens, UniProt P35968); assay: Inhibition of N-terminal FLAG-tagged VEGFR2 cytoplasmic domain expressed in baculovirus after 5 mins; method in brief: as §1
[16] = molecular target: Mitogen-activated protein kinase kinase kinase 7 (Homo sapiens, UniProt O43318); assay: Inhibition of N-terminal FLAG-tagged TAK1 expressed in baculovirus after 5 mins by scintillation counter
[17] = molecular target: Angiopoietin-1 receptor (Homo sapiens, UniProt Q02763); assay: Inhibition of TIE2 after 5 mins; method in brief: as §1
[18] = molecular target: Mitogen-activated protein kinase 14 (Homo sapiens, UniProt Q16539); assay: Inhibition of N-terminal FLAG-tagged p38alpha expressed in baculovirus after 5 mins by scintillation counter
[19] = molecular target: Dual specificity mitogen-activated protein kinase kinase 1 (Homo sapiens, UniProt Q02750); assay: Inhibition of N-terminal GST-tagged MEK1 after 5 mins by scintillation counter
[20] = Antitumor activity against human 4-1ST cells xenografted in BALB/c nu/nu mouse at 100 mg/kg, po bid administered 14 days measured on day 31 relative to control; assay type: functional; method in brief: as §2
[21] = molecular target: Serine/threonine-protein kinase B-raf (Homo sapiens, UniProt P15056); assay: Inhibition of N-terminal FLAG-tagged B-raf expressed in baculovirus after 5 mins by scintillation counter
[22] = molecular target: Vascular endothelial growth factor receptor 1 (Homo sapiens, UniProt P17948); assay: Inhibition of VEGFR1 after 5 mins; method in brief: as §1
[23] = molecular target: Fibroblast growth factor receptor 1 (Homo sapiens, UniProt P11362); assay: Inhibition of FGFR1 after 5 min; method in brief: as §1
[24] = molecular target: Proto-oncogene tyrosine-protein kinase Src (Homo sapiens, UniProt P12931); assay: Inhibition of Src after 5 mins; method in brief: as §1
Sequence of Proto-oncogene tyrosine-protein kinase Src (P12931 2-536 limits assumed): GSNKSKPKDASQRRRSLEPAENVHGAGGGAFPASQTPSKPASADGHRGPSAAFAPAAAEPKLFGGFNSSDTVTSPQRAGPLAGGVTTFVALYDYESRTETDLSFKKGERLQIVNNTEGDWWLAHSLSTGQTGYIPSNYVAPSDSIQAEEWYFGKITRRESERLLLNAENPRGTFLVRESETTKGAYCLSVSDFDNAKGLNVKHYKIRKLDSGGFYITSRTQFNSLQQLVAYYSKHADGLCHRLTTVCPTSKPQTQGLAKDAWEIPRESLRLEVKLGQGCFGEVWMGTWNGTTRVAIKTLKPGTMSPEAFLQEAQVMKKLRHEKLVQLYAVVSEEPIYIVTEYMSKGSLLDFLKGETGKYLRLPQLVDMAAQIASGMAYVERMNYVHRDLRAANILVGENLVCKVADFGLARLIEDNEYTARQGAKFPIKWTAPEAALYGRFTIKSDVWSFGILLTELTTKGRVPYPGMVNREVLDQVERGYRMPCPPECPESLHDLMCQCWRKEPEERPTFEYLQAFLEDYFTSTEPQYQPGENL

[25] = molecular target: Fibroblast growth factor receptor 3 (Homo sapiens, UniProt P22607); assay: Inhibition of FGFR3 after 5 mins; method in brief: as §1
Sequence of Fibroblast growth factor receptor 3 (P22607 whole entry): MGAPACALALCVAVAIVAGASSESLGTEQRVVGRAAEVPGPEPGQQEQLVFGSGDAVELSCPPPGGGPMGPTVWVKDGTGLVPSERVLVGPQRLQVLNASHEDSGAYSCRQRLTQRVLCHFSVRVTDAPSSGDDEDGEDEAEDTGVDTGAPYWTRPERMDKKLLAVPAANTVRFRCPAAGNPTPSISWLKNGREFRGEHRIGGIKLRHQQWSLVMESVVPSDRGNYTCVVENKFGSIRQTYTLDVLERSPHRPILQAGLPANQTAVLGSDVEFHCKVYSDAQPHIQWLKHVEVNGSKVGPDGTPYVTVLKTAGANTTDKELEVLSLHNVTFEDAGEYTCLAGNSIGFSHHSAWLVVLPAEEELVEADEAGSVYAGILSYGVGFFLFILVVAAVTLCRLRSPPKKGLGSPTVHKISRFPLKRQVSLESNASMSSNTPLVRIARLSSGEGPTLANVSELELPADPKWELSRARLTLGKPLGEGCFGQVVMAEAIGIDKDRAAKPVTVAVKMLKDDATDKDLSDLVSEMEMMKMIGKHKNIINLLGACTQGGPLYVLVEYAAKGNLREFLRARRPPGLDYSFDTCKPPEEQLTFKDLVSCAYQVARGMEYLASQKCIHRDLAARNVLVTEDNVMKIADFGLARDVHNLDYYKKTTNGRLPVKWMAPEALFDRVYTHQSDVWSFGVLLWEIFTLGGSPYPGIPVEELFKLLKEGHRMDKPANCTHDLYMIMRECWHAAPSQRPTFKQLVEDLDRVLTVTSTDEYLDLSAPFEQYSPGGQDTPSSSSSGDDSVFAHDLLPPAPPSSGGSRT

[26] = Antitumor activity against human 4-1ST cells xenografted in F344/N jcl-rnu rat at 25 mg/kg, po bid administered 14 days measured on day 31 relative to control; assay type: functional; method in brief: as §2
[27] = molecular target: Tyrosine-protein kinase CSK (Homo sapiens, UniProt P41240); assay: Inhibition of CSK after 5 mins; method in brief: as §1
[28] = molecular target: Insulin-like growth factor 1 receptor (Homo sapiens, UniProt P08069); assay: Inhibition of IGF-1R after 5 mins; method in brief: as §1
Sequence of Insulin-like growth factor 1 receptor (P08069 31-736 limits assumed): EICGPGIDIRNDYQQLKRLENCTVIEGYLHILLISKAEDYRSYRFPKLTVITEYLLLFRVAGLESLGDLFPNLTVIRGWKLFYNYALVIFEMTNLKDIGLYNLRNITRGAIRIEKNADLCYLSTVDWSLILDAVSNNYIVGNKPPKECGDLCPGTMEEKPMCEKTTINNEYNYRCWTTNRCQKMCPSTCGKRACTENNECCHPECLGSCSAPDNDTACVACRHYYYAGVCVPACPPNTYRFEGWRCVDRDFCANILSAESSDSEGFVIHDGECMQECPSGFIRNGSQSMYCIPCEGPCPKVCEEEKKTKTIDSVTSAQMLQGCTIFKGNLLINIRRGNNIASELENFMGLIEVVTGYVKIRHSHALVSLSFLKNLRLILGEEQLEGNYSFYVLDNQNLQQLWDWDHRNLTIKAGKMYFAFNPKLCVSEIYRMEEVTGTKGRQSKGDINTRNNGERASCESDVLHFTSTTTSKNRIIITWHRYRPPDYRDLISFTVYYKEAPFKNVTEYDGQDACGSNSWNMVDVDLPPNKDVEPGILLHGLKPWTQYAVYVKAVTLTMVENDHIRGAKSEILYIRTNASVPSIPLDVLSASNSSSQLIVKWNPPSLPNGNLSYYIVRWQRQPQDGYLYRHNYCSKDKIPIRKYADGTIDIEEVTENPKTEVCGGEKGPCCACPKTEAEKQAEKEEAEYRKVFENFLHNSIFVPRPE
Sequence of Insulin-like growth factor 1 receptor (P08069 741-1367 limits assumed): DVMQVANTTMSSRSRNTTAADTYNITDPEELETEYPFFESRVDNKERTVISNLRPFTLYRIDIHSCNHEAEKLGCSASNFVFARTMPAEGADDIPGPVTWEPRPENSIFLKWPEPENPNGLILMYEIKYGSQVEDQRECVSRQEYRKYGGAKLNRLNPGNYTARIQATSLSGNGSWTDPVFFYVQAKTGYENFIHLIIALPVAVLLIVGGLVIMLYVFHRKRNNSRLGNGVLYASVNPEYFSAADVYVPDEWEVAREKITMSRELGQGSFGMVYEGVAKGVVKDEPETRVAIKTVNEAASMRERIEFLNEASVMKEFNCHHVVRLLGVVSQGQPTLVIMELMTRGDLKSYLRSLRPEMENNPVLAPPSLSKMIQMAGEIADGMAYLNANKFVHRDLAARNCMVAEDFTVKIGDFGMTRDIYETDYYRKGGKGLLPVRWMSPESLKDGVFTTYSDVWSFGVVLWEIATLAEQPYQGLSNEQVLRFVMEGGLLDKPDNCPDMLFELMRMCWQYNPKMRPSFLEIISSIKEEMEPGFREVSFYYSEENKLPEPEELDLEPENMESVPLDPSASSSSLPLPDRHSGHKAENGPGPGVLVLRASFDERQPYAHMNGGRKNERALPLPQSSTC

[29] = molecular target: Mitogen-activated protein kinase 3 (Homo sapiens, UniProt P27361); assay: Inhibition of N-terminal FLAG-tagged ERK1 expressed in baculovirus after 5 mins by scintillation counter
[30] = molecular target: Mitogen-activated protein kinase kinase kinase 1 (Homo sapiens, UniProt Q13233); assay: Inhibition of C-terminal FLAG-tagged MEKK expressed in baculovirus after 5 mins by scintillation counter
[31] = molecular target: T1, Tyrosine-protein kinase Lyn; assay: Inhibition of LYN B after 5 mins; method in brief: as §1
[32] = molecular target: Receptor tyrosine-protein kinase erbB-4 (Homo sapiens, UniProt Q15303); assay: Inhibition of HER4 cytoplasmic domain after 5 mins by scintillation counter
Method in brief: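 HER4 cytoplasmic domain run as in the HER2/EGFR radiometric [γ-³²P]ATP filter assay: 5 min enzyme–compound preincubation, 10 min reaction at room temperature, TCA stop, scintillation count, nonlinear-regression IC₅₀.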

[33] = molecular target: Focal adhesion kinase 1 (Homo sapiens, UniProt Q05397); assay: Inhibition of full length N-terminal FLAG-tagged FAK expressed in baculovirus after 5 mins; method in brief: as §1
[34] = molecular target: Mast/stem cell growth factor receptor Kit (Homo sapiens, UniProt P10721); assay: Inhibition of c-kit after 5 mins; method in brief: as §1
[35] = molecular target: Dual specificity protein kinase TTK (Homo sapiens, UniProt P33981); assay: Inhibition of N-terminal FLAG-tagged TTK expressed in baculovirus after 5 mins by scintillation counter
[36] = molecular target: Serine/threonine-protein kinase PLK1 (Homo sapiens, UniProt P53350); assay: Inhibition of N-terminal FLAG-tagged PLK1 expressed in baculovirus after 5 mins by scintillation counter
Sequence of Serine/threonine-protein kinase PLK1 (P53350 whole entry): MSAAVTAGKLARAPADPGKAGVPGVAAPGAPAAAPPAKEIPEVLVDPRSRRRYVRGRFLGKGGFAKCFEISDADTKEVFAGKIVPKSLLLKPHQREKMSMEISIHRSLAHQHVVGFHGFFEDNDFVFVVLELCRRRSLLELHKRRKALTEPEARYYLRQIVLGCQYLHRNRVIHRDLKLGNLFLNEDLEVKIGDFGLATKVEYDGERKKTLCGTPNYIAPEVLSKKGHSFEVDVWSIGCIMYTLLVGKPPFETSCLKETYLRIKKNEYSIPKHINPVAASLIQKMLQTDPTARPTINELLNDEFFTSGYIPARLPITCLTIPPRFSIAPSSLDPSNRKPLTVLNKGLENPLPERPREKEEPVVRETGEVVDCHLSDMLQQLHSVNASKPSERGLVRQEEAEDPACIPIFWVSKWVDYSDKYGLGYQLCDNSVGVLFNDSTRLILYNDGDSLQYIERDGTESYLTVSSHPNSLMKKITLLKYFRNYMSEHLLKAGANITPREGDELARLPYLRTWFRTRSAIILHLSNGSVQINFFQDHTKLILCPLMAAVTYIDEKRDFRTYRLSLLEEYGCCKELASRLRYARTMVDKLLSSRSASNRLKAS

## CC(C)(C(=O)NCCn1ccc2ncnc(Nc3ccc(Oc4cccc(Cl)c4)c(Cl)c3)c21)S(C)(=O)=O.Cc1ccc(S(=O)(=O)O)cc1
[1]
  pIC50: < 5.00
[2]
  pIC50: < 5.00
[3]
  pIC50: < 5.00
[4]
  pIC50: < 5.00
[5]
  pIC50: < 5.00
[6]
  pIC50: < 5.00
[7]
  pIC50: 6.30
[8]
  pIC50: < 5.00
[9]
  pIC50: < 5.00
[10]
  T/C: 41%
[11]
  pIC50: < 5.00
[12]
  pIC50: 5.44
[13]
  T/C: 41%
[14]
  pIC50: 5.41
[15]
  pIC50: < 5.00
[16]
  pIC50: < 5.00
[17]
  pIC50: < 5.00
[18]
  pIC50: < 5.00
[19]
  pIC50: 6.01
[20]
  T/C: 0%
[21]
  pIC50: < 5.00
[22]
  pIC50: < 5.00
[23]
  pIC50: < 5.00
[24]
  pIC50: < 5.00
[25]
  pIC50: < 5.00
[26]
  T/C: -1%
[27]
  pIC50: 5.29
[28]
  pIC50: < 5.00
[29]
  pIC50: < 5.00
[30]
  pIC50: < 5.00
[31]
  pIC50: 5.48
[32]
  pIC50: 6.80
[33]
  pIC50: < 5.00
[34]
  pIC50: < 5.00
[35]
  pIC50: < 5.00
[36]
  pIC50: < 5.00

Reference: ChEMBL document CHEMBL2146394, “Design and synthesis of pyrrolo[3,2-d]pyrimidine HER2/EGFR dual inhibitors: improvement of the physicochemical and pharmacokinetic profiles for potent in vivo anti-tumor efficacy” (Bioorg Med Chem, 2012)
